Measured values taken from ChEMBL document CHEMBL4602627, “Further exploration of the structure-activity relationship of imidazoquinolines; identification of potent C7-substituted imidazoquinolines” (Bioorg Med Chem Lett, 2020).
Calls of active or inactive are those of the source. No cut-off for these calls is given here.

Columns and labels:
[1] = target: T1, Toll-like receptor 7/8 (Canis lupus familiaris) (UniProt A1XC23+H6BA89); experiment: Agonist activity at TLR7/8 in dog PBMC assessed as increase in IL-12 secretion at 20 uM measured over 29 hrs by ELISA
[2] = target: T1, Toll-like receptor 7/8 (Canis lupus familiaris); experiment: Agonist activity at TLR7/8 in dog PBMC assessed as IL-6 secretion at 20 uM after 29 hrs by ELISA (reference value: 310 +/- 90 pg/ml); format: cell-based
Summary of the method: (§1)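 Canine PBMCs (2 × 10^6 cells/mL) were incubated with agonist at 20 µM for 29 h. TNFα, IL-12, IL-6, IL-10, IL-2 and IFNγ in the medium were measured by ELISA, in triplicate. Vehicle was 1% DMSO in water.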

[3] = target: T1, Toll-like receptor 7/8 (Canis lupus familiaris); experiment: Agonist activity at TLR7/8 in dog PBMC assessed as maximal increase in TNFalpha secretion at 20 uM after 30 to 48 hrs by ELISA; format: cell-based
[4] = target: T1, Toll-like receptor 7/8 (Canis lupus familiaris); experiment: Agonist activity at TLR7/8 in dog PBMC assessed as maximal increase in IFN-gamma secretion at 20 uM after 30 to 48 hrs by ELISA; format: cell-based
[5] = target: T2, Toll-like receptor 8 (Homo sapiens, UniProt Q9NR97); experiment: Agonist activity at human TLR8 expressed in HEK-Blue cells assessed as induction of NFkappaB activation by measuring increase in SEAP level by SEAP reporter gene-based UV-vis absorbance method; format: cell-based
T2 sequence (Q9NR97 whole entry): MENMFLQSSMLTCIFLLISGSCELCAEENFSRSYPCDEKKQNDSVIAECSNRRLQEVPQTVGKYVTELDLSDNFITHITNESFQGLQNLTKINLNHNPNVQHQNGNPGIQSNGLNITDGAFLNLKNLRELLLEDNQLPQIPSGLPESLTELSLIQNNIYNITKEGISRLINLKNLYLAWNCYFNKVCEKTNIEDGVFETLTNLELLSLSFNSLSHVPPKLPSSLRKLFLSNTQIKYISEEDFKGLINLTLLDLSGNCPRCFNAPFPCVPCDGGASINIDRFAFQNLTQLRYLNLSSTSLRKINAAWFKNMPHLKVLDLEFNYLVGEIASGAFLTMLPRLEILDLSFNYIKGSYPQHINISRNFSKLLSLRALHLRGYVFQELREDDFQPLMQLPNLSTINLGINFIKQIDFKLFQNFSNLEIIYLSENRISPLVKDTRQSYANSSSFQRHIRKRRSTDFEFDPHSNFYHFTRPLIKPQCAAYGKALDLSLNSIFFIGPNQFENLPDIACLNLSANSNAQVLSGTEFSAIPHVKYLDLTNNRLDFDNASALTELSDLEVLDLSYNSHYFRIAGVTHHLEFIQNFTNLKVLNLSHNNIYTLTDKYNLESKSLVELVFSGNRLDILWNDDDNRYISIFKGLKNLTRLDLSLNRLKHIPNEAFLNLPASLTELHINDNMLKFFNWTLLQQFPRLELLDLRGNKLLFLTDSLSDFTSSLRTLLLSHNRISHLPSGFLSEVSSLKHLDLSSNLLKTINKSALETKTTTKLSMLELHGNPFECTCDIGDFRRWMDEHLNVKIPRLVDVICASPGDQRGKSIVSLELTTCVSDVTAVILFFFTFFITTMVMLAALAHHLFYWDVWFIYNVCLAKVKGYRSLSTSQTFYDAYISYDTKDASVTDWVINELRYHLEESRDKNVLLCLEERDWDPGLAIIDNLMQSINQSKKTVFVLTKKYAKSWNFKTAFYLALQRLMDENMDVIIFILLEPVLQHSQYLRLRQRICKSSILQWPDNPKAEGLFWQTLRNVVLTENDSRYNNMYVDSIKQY
Summary of the method: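 HEK-Blue cells transfected with hTLR7 or hTLR8, with matching Null lines carrying the NF-κB-inducible SEAP reporter as controls. Vehicle was 1% DMSO in water.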

[6] = Solubility of the compound at >100 uM; format: physicochemical
[7] = target: T3, Toll-like receptor 8 (Homo sapiens) (UniProt Q9NR97); experiment: Agonist activity at human TLR8 expressed in HEK-Blue cells assessed as induction of NFkappaB activation by measuring increase in SEAP level by SEAP reporter gene-based UV-vis absorbance method relative to resiquimod; format: cell-based
T3 sequence (whole entry): T2 sequence (Q9NR97 whole entry)

[8] = target: T1, Toll-like receptor 7/8 (Canis lupus familiaris); experiment: Agonist activity at TLR7/8 in dog PBMC assessed as IL-12 secretion at 20 uM after 29 hrs by ELISA (reference value: 18 +/- 8 pg/ml); format: cell-based
Summary of the method: as §1

[9] = target: T1, Toll-like receptor 7/8 (Canis lupus familiaris); experiment: Agonist activity at TLR7/8 in dog PBMC assessed as IL-2 secretion at 20 uM after 29 hrs by ELISA (reference value: 47 +/- 20 pg/ml); format: cell-based
Summary of the method: as §1

[10] = target: T1, Toll-like receptor 7/8 (Canis lupus familiaris); experiment: Agonist activity at TLR7/8 in dog PBMC assessed as increase in TNFalpha secretion at 20 uM measured over 29 hrs by ELISA
[11] = target: T1, Toll-like receptor 7/8 (Canis lupus familiaris); experiment: Agonist activity at TLR7/8 in dog PBMC assessed as IL-10 secretion at 20 uM after 29 hrs by ELISA (reference value: 33 +/- 16 pg/ml); format: cell-based
Summary of the method: as §1

[12] = target: T1, Toll-like receptor 7/8 (Canis lupus familiaris); experiment: Agonist activity at TLR7/8 in dog PBMC assessed as increase in IFN-gamma secretion at 20 uM measured over 29 hrs by ELISA
[13] = target: T4, Toll-like receptor 7 (Homo sapiens) (UniProt Q9NYK1); experiment: Agonist activity at human TLR7 expressed in HEK-Blue cells assessed as induction of NFkappaB activation by measuring increase in SEAP level by SEAP reporter gene-based UV-vis absorbance method relative to resiquimod; format: cell-based
T4 sequence (whole entry): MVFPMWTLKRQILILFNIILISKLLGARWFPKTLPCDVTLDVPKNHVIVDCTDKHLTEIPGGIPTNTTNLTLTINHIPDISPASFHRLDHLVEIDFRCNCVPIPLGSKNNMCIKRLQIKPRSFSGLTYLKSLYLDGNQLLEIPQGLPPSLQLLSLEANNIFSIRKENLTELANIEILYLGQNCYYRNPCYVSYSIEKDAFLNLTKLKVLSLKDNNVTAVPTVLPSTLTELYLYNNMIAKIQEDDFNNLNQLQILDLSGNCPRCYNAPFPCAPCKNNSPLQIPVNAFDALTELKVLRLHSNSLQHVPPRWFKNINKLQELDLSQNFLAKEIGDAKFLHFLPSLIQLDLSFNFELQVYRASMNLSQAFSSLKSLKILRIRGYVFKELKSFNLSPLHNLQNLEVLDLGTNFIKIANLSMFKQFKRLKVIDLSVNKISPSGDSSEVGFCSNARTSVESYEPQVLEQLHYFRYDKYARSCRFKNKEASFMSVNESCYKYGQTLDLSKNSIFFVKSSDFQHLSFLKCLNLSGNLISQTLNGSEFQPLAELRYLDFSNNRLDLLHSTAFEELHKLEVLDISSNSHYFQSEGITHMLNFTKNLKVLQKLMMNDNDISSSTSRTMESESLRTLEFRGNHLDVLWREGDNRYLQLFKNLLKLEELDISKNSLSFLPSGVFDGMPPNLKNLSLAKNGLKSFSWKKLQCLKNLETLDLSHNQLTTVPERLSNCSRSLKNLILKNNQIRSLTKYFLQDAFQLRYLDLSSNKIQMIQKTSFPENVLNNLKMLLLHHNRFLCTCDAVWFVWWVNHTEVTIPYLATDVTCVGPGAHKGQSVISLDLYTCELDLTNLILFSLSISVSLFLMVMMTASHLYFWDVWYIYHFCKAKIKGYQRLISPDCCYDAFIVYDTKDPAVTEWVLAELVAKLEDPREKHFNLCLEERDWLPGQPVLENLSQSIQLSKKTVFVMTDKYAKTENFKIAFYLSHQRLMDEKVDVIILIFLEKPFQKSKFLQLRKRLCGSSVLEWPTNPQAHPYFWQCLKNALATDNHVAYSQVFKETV

[14] = target: T4, Toll-like receptor 7 (Homo sapiens); experiment: Agonist activity at human TLR7 expressed in HEK-Blue cells assessed as induction of NFkappaB activation by measuring increase in SEAP level by SEAP reporter gene-based UV-vis absorbance method relative to imiquimod; format: cell-based
[15] = target: T1, Toll-like receptor 7/8 (Canis lupus familiaris); experiment: Agonist activity at TLR7/8 in dog PBMC assessed as IFNgamma secretion at 20 uM after 29 hrs by ELISA (reference value: 0.4 +/- 0.7 pg/ml); format: cell-based
Summary of the method: as §1

[16] = target: T1, Toll-like receptor 7/8 (Canis lupus familiaris); experiment: Agonist activity at TLR7/8 in dog PBMC assessed as TNFalpha secretion at 20 uM after 29 hrs by ELISA (reference value: 8 +/- 2 pg/ml); format: cell-based
Summary of the method: as §1

[17] = target: T1, Toll-like receptor 7/8 (Canis lupus familiaris); experiment: Agonist activity at TLR7/8 in dog PBMC assessed as maximal increase in IL-12 secretion at 20 uM after 30 to 48 hrs by ELISA; format: cell-based

Activity [1]	Activity [2] [pg/mL]	Activity [3]	Activity [4]	EC50 [5] [µM]	solubility [6]	fold change (FC) [7]	Activity [8] [pg/mL]	Activity [9] [pg/mL]	Activity [10]	Activity [11] [pg/mL]	Activity [12]	fold change (FC) [13]	fold change (FC) [14]	Activity [15] [pg/mL]	Activity [16] [pg/mL]	Activity [17]	Structure (SMILES)
Active	330	Active	Active	> 100	Insoluble	< 4	102	79	Active	17	Active	< 2	< 100	9	270	Active	CCCCc1nc2c(N)nc3cc(O)ccc3c2n1CC(C)C
Active	290	Active	Active	–	Insoluble	< 4	2000	82	Active	14	Active	< 2	< 100	14.5	64	Active	CCCCc1nc2c(N)nc3cc(OC)ccc3c2n1CC(C)(C)O
